In ChEMBL document CHEMBL4325822, “Discovery of a tetrazolyl β-carboline with in vitro and in vivo osteoprotective activity under estrogen-deficient conditions” (Medchemcomm, 2018):
Each block holds one compound with its values, some of them ahead of it. Calls of active or inactive are those of the source. The calls are words filed in the database; no cut-off is given here.

Tests used:
[1] = Induction of osteoblast differentiation in Sprague-Dawley rat calvarial osteoblasts assessed as alkaline phosphatase activity after 48 hrs using PNPP as substrate by spectrophotometric method; format: functional, cell-based; conditions: Rattus norvegicus, Sprague-Dawley, Calvarial osteoblast, 48 h; read-out: EC50
Procedure, shortened: (§1)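 Calvarial osteoblasts at 2 × 10³ cells/well. Treated 48 h with varied concentrations in differentiation medium (5% charcoal-treated FBS, 10 mM β-glycerophosphate, 50 µg·mL⁻¹ ascorbic acid). Total ALP read with PNPP substrate at 405 nm. Cell-free wells check for compound interference with substrate or absorbance.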

[2] = Induction of osteoblast differentiation in Sprague-Dawley rat calvarial osteoblasts assessed as alkaline phosphatase activity at 1 nM after 48 hrs using PNPP as substrate by spectrophotometric method relative to control; format: functional; procedure, shortened: as §1
[3] = Induction of osteoblast differentiation in Sprague-Dawley rat calvarial osteoblasts assessed as alkaline phosphatase activity at 10 nM after 48 hrs using PNPP as substrate by spectrophotometric method relative to control; format: functional; procedure, shortened: as §1
Calvarial osteoblast [4] = assay: Cytotoxicity against Sprague-Dawley rat calvarial osteoblasts assessed as reduction in cell viability at 0.000001 to 1 uM after 48 hrs by MTT assay; format: cell-based
Procedure, shortened: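 Osteoblasts came from pooled calvaria of 1-2-day-old Sprague-Dawley pups, isolated by sequential dispase/collagenase digestion. Cells were exposed to compound at 1 pM to 1 µM for 48 h, and viability was measured by MTT.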

Calvarial osteoblast [5] = assay: Osteogenic activity in Sprague-Dawley rat calvarial osteoblasts assessed as mineralized nodule formation at 10 nM after 21 days by alizarin red-S staining based light microscopic method; format: functional, cell-based
Procedure, shortened: (§2)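 Osteoblasts at 10,000–15,000 cells/cm² in duplicate plates, 21 days in differentiation medium, medium changed every 48 h. Cells fixed in 4% PFA, stained with alizarin red-S (40 mM, pH 4.5, 30 min) and photographed. Stain extracted with 10% acetic acid, pH brought to 4.5 with ammonium hydroxide, read at 405 nm, normalized to cell number.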

Calvarial osteoblast [6] = assay: Osteogenic activity in Sprague-Dawley rat calvarial osteoblasts assessed as mineralized nodule formation at 10 nM after 21 days by alizarin red-S staining based colorimetric method; format: functional; procedure, shortened: as §2
[7] = Increase in BMP2 mRNA expression in Sprague-Dawley rat calvarial osteoblasts at 10 nM by RT-PCR method relative to control; format: functional, Calvarial osteoblast
Procedure, shortened: (§3)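 Primary calvarial osteoblasts were lysed in TRIzol after treatment, and total RNA was extracted. Transcripts were quantified by real-time PCR using the comparative CT (ΔΔCT) method.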

[8] = Increase in OCN mRNA expression in Sprague-Dawley rat calvarial osteoblasts at 10 nM by RT-PCR method relative to control; format: functional, Calvarial osteoblast; procedure, shortened: as §3
[9] = Increase in Runx2 mRNA expression in Sprague-Dawley rat calvarial osteoblasts at 10 nM by RT-PCR method relative to control; format: functional, Calvarial osteoblast
Calvarial osteoblast [10] = assay: Increase in Runx2 protein expression in Sprague-Dawley rat calvarial osteoblasts at 10 nM after 48 hrs by Western blot analysis; format: functional, cell-based
Procedure, shortened: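 Rat calvarial osteoblasts (pooled 1–2-day pups, collagenase/dispase digests) at 60–70% confluence treated 48 h. Whole-cell lysates immunoblotted with primary antibody overnight at 4 °C, then HRP secondary, with ECL detection. Densitometry gives fold change normalized to β-actin versus untreated cells. Mean ± SEM of three independent experiments.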

Calvarial osteoblast [11] = assay: Increase in BMP2 protein expression in Sprague-Dawley rat calvarial osteoblasts at 10 nM after 48 hrs by Western blot analysis; format: functional, cell-based
Procedure, shortened: (§4)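 Rat calvarial osteoblasts at 60-70% confluence were treated 48 h. Whole-cell lysates were blotted, blocked in 5% milk, and probed with primary antibody overnight at 4 °C, then with HRP secondary and ECL detection. Densitometry was normalized to β-actin; fold change versus untreated cells, three independent experiments, mean ± SEM.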

Calvarial osteoblast [12] = assay: Increase in OCN protein expression in Sprague-Dawley rat calvarial osteoblasts at 10 nM after 48 hrs by Western blot analysis; format: functional, cell-based; procedure, shortened: as §4
[13] = Induction of osteoblast differentiation in Sprague-Dawley rat calvarial osteoblasts assessed as alkaline phosphatase activity at 100 nM after 48 hrs using PNPP as substrate by spectrophotometric method relative to control; format: functional; procedure, shortened: as §1
[14] = Induction of osteoblast differentiation in Sprague-Dawley rat calvarial osteoblasts assessed as alkaline phosphatase activity at 10 pM after 48 hrs using PNPP as substrate by spectrophotometric method relative to control; format: functional; procedure, shortened: as §1

- EC50 [1]: 545 nM
SMILES: COC(=O)c1cc2c([nH]c3ccccc32)c(C=O)n1
- Emax at 0.001 µM [2]: 24%

- EC50 [1]: 1200 nM
SMILES: CCOC(=O)c1cc2c([nH]c3ccccc32)c(C(NCc2ccc(OC)cc2)c2nnnn2C(C)(C)C)n1 (configuration not stated)
- Emax at 0.01 µM [3]: 75%
- Activity (Calvarial osteoblast [4]): Non-Toxic
- Activity (Calvarial osteoblast [5]): Active
- Activity (Calvarial osteoblast [6]): 52%
- fold change (FC) [7]: 1.8 - 4.6
- fold change (FC) [8]: 1.8 - 4.6
- fold change (FC) [9]: 1.8 - 4.6
- Activity (Calvarial osteoblast [10]): Active
- Activity (Calvarial osteoblast [11]): Active
- Activity (Calvarial osteoblast [12]): Active

- EC50 [1]: 936 nM
SMILES: CCOC(=O)c1cc2c([nH]c3ccccc32)c(C(c2nnnn2C(C)(C)C)N2CCN(CC)CC2)n1 (configuration not stated)
- Emax at 0.1 µM [13]: 14%

- EC50 [1]: 530 nM
SMILES: COC(=O)c1cc2c([nH]c3ccccc32)c(C(c2nnnn2C2CCCCC2)N2CCN(C)CC2)n1 (configuration not stated)
- Emax at 10 pM [14]: 30%
